mIAP act: activators of mouse IAP, primary screen, biochemical, luminescence, uHTS | intestinal alkaline phosphatase [Mus musculus] | muIAP, CDP-Star luminescence, 30 min; stronger effect = higher value; 1 = vehicle-only enzyme signal, 0 = enzyme-free wells | activation factor at 10 µM | actives 0.24% (n = 330,000);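 active = activation factor of at least 2 at 20 µM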
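System: mouse IAP enzyme. Reagent: CDP-Star chemiluminescent phosphatase substrate. Benchmarks: DMSO wells, no-enzyme wells. Times: 30 min enzyme-substrate-compound incubation at room temperature. Detection: luminescence from enzymatic CDP-Star hydrolysis. Doses: test compounds delivered from DMSO solution.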
hIAP inh: human IAP inhibitors, primary screen, biochemical, luminescence, uHTS. Intestinal-type alkaline phosphatase (Homo sapiens), P09923. purified IAP, CDP-Star luminescence, 30 min. inhibition, % at 10 µM. actives 0.12% (n = 330,000);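 active = inhibition reaching a set limit with compound at 10 µM in the primary screen, cut at about 35% in these data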
Target sequence (P09923 whole entry, looked up): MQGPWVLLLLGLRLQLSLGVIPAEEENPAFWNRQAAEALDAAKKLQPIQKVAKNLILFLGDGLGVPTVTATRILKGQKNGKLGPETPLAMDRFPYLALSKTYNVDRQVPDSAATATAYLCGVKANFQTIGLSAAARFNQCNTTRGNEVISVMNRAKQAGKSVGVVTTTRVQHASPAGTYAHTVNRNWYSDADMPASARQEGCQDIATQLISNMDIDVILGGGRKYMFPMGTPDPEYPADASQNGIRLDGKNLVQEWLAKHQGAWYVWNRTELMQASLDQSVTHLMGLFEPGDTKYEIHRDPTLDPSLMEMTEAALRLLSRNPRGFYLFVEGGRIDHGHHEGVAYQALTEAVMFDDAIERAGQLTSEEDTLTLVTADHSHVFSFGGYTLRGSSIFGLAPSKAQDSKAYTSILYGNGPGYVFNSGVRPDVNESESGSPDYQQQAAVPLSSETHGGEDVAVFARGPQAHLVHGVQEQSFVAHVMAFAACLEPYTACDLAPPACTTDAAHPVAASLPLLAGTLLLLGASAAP
hIAP act: human IAP activators, primary screen, biochemical, luminescence, uHTS; AID 2524, 2010; activation factor at 10 µM; purified human IAP, CDP-Star luminescence, 30 min; stronger effect = higher value; 1 = vehicle-only enzyme, 0 = enzyme-free background; Intestinal-type alkaline phosphatase (Homo sapiens), P09923; actives 0.16% (n = 330,000);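 active = activation factor of the enzyme at least 2-fold when tested at 20 µM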
bIAP activator: bovine intestinal alkaline phosphatase activators, primary screen, biochemical, bovine IAP, CDP-star luminescence | alkaline phosphatase, intestinal [Bos taurus] | purified bovine IAP, 30 min; stronger effect = higher value; fold of DMSO-control signal, blank-subtracted | activation factor at 20 µM | actives 0.17% (n = 200,000);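 active = activation factor of 2 or more at 20 µM, a signal rise over negative controls twice the positive control's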
mIAP inh: inhibitors of mouse IAP, primary screen, biochemical, luminescence, uHTS | purified mouse IAP, CDP-Star luminescence, 30 min | inhibition, % at 10 µM | actives 0.2% (n = 330,000);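 active = inhibition of at least 40% at 10 µM in the primary screen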
bIAP inh: bovine intestinal alkaline phosphatase inhibitors, primary screen, selectivity assay for TNAP inhibitor project, biochemical, bovine IAP, CDP-star luminescence; alkaline phosphatase, intestinal [Bos taurus]; purified bovine IAP, 30 min; inhibition, % at 20 µM; 190,000 tested, under 10 active; AID 1019, 2008;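 active = over 50% inhibition of intestinal alkaline phosphatase at 20 µM in the single-dose screen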
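Assay system – bovine IAP enzyme · Quantity – bovine IAP at 1/65,000,000 final dilution · Detection – CDP-star luminescence signal · Times – 30 min reaction at room temperature · Also added – CDP-star substrate at 30 µM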
mIAP inh conf: inhibitors of mouse IAP, confirmation, biochemical, luminescence, single concentration | purified mouse IAP, CDP-Star luminescence, 30 min | inhibition, % at 10 µM | shares compounds with mIAP inh | actives 4.7% (n = 11,000) | AID 434971, 2010;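 active = inhibition of at least 40% at 10 µM in either of the two replicates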
Numbers stand for hits; – = inactive; · = no result given. Shown are actives, neighbours in structure and some others; about 0.72% of the full set was active somewhere.

SMILES	mIAP act	hIAP inh	hIAP act	bIAP activator	mIAP inh	bIAP inh	mIAP inh conf
Cc1cc(C(=O)N/N=C/c2ccc([N+](=O)[O-])o2)c(C)o1	–	–	–	·	47	·	68
O=C(Nc1cnn(Cc2ccccc2)c1)NC12CC3CC(CC(C3)C1)C2	2.1	–	–	–	–	–	–
Cc1ccc(C(=O)CCC(=O)OCC(=O)NNC(=O)c2ccc([N+](=O)[O-])cc2)cc1	–	–	–	·	–	·	·
COc1cc(OC)cc(C(=O)NC2CCN(Cc3nnnn3Cc3ccc(F)cc3)CC2)c1	–	–	–	–	–	–	·
CC(C)(C)OC(=O)N1CCC(NC(=O)c2[nH]cnc2C(=O)Nc2ccc(Cl)cc2)CC1	–	–	–	·	–	·	·
COc1ccc(OC(C)C(=O)N2CCCc3ccccc32)cc1 (stereo not drawn)	–	–	–	–	–	–	·
Nc1nnnn1/N=C/c1ccco1	–	–	–	–	–	–	·
S=C(NCc1ccccc1)Nc1ccc(Cl)cc1	–	–	–	–	–	–	·
CC(=O)Nc1cccc(N(C)S(C)(=O)=O)c1	–	–	–	–	–	–	·
CCOc1ccccc1CNC(=O)CCNS(=O)(=O)c1ccc2[nH]c(=O)oc2c1	–	–	–	·	61	·	77
CS(=O)(=O)c1ccc(C(=O)Nc2nc(-c3ccco3)c(-c3ccco3)s2)cc1	–	–	–	·	59.9	·	69.5
C#CCOCCOCCOCCNc1nc(N2CCN(C(=O)CCCCCCCCCCNC(=O)Cn3cc(C[C@@H](C)O)nn3)CC2)nc(N2CCN(C(=O)CCCCCCCCCCNC(=O)[C@H](CCCN=C(N)N)n3cc(C[C@@H](C)CC)nn3)CC2)n1	4.91	–	–	·	–	·	–
Nc1cc2nc3ccccc3oc-2cc1=O	–	–	–	·	50	·	42
CCCCC1CCC(C(=O)Nc2ccc(N3CCOCC3)cc2N2CCOCC2)CC1 (stereo not drawn)	–	–	–	·	–	·	·
COc1ccc(OC)c(S(=O)(=O)N2CCC(NC(=O)c3ccccc3)CC2)c1	–	–	–	·	–	·	·
Cc1ccc(C)c(NC(=O)c2cc(-c3cc(C)c(C)cc3O)n[nH]2)c1	–	–	–	·	–	·	·
COCCn1c(SCC(=O)NC2CC2)nc2ccccc21	–	–	–	·	–	·	·
Cc1cc(O)c2c(c1)C(=O)c1cc(O)cc(O)c1C2=O	–	–	–	·	–	·	·
C(=N\C(/N=C/c1ccco1)c1ccco1)/c1ccco1	–	–	–	–	73	–	75
Cc1ccc(S(=O)(=O)N2CCC(N3CCC(C)CC3)CC2)cc1	–	–	–	·	–	·	·
O=C(CCO)c1ccc(O)cc1	–	–	–	–	46	–	47
Cc1ccc(NC(=O)CCNS(=O)(=O)c2ccc3[nH]c(=O)oc3c2)cc1F	–	–	–	·	42.4	·	50.9
C[C@@H](C(=O)OCC(=O)c1ccc(F)c(F)c1)N1C(=O)C2CCCCC2C1=O (stereo partly drawn)	–	–	–	·	–	·	·
O=C(CNS(=O)(=O)c1ccc([N+](=O)[O-])cc1)N/N=C\c1ccc(O)cc1	–	–	–	·	–	·	·
CCN(CC)c1ccc(S(=O)(=O)N2CCOCC2)cc1NC(=O)Nc1ccccc1	4.7	–	–	·	–	·	–
SMILES	mIAP act	hIAP inh	hIAP act	bIAP activator	mIAP inh	bIAP inh	mIAP inh conf
Cn1c(=O)c2[nH]c(COc3ccc(C(C)(C)C)cc3)nc2n(C)c1=O	–	–	–	·	–	·	·
CC(=O)/C(=N\Nc1ccccc1)Oc1ccc(Br)cc1	–	–	–	·	–	·	·
O=C(Nc1cccc(Cl)c1)Nc1ccc2c(c1)OCO2	2.62	–	–	–	–	–	–
CN(C(=O)CSc1nnc(-c2ccccc2)o1)c1c(N)n(Cc2ccccc2)c(=O)[nH]c1=O	–	–	–	–	–	–	·
COCCn1nnnc1C(c1cc2cc(C)ccc2[nH]c1=O)N1CCCCCC1 (stereo not drawn)	–	–	–	–	67	–	70
C#CCOCCOCCOCCNc1nc(N2CCN(C(=O)CCCCCCCCCCNC(=O)[C@H](CCCCN)n3cc(CCCC(=O)O)nn3)CC2)nc(N2CCN(C(=O)CCCCCCCCCCNC(=O)[C@@H]([C@H](C)O)n3cc(C)nn3)CC2)n1	–	–	–	·	–	·	·
O=C(Nc1cccc(Cl)c1)Nc1cccc(Cl)c1	2.6	–	–	–	–	–	–
O=C(CCN1C(=O)/C(=C/c2ccco2)SC1=S)Nc1ccc(O)cc1C(=O)O	–	–	–	·	69	·	78
Fc1ccccc1NC(=S)NCc1ccc(Cl)cc1	–	–	–	·	–	·	·
Cc1ccc(C2CC(=O)N3CN(c4ccc(Br)cc4)CSC3=C2C#N)o1 (stereo not drawn)	–	–	–	–	61	–	63
CCOc1ccc(S(=O)(=O)N(CC)CC)cc1NC(=O)CSCc1c(C)noc1C	–	–	–	·	–	·	·
S=C(NCCC(c1ccccc1)c1ccccc1)Nc1ccc(Cl)cc1	5.9	–	–	–	–	–	–
CC(NC(=O)Nc1ccc(Cl)c(Cl)c1)C(c1ccccc1)N1CCOCC1 (stereo not drawn)	4.3	–	–	–	–	–	–
O=C(CN1C(=O)/C(=C\c2ccco2)SC1=S)Nc1ccc(O)cc1C(=O)O	–	–	–	·	70	·	81
N#CC1=C2SCN(c3ccc(F)cc3)CN2C(=O)CC1c1cccc(F)c1 (stereo not drawn)	–	–	–	–	60	–	59
CCCn1c(SCCc2ccccc2)nc2c1c(=O)[nH]c(=O)n2C	–	–	–	–	–	–	·
NC1=NC(c2ccc(Br)cc2)n2c(nc3ccccc32)N1 (stereo not drawn)	–	–	–	–	–	–	·
O=C(CN1CCC(c2nc3ccccc3[nH]2)CC1)Nc1ccc2c(c1)OCO2	–	–	–	–	–	–	·
O=C1NC(Cc2ccccc2)c2nc3ccc(F)cc3c(=O)n2-c2cc(Cl)ccc21 (stereo not drawn)	–	–	–	·	–	·	·
CC(Sc1nnc(C2CC2)n1C1CC1)C(=O)Nc1cccc(S(=O)(=O)N2CCOCC2)c1 (stereo not drawn)	–	–	–	·	–	·	·
COC(=O)c1sc2nc(-c3ccco3)ccc2c1N	–	–	–	–	52	–	53
Cc1noc(C)c1COc1ccccc1C(=O)N(C)Cc1ccc(C(C)(C)C)cc1	–	–	–	·	–	·	·
C#CCOCCOCCOCCNc1nc(N2CCN(C(=O)CCCCCCCCCCNC(=O)[C@@H](CCC(=O)O)n3cc(CCCCCN)nn3)CC2)nc(N2CCN(C(=O)CCCCCCCCCCNC(=O)[C@H]([C@@H](C)CC)n3cc(CCCCCN)nn3)CC2)n1	2.2	–	–	·	–	·	–
Oc1cccc(NC(=S)Nc2ccc(SC(F)F)cc2)c1	–	–	–	–	–	–	·
CCC(C(=O)NCCC(C)C)n1ccc2cc(S(=O)(=O)N3CCCCC3)ccc21 (stereo not drawn)	2.7	–	–	·	–	·	–

Bioassay records from PubChem BioAssay.
